In ChEMBL document CHEMBL1165974, “Novel pyrazole derivatives: synthesis and evaluation of anti-angiogenic activity” (Bioorg Med Chem, 2010) one finds IC50 and inhibition data, which are given here for 20 compounds.

Active and inactive are the calls of the source. The rule behind the calls is not given here.

A short description of experiment [1]: Antiangiogenic activity in MAEC assessed as inhibition of cell proliferation after 5 days by Coulter counting analysis. In kind it is functional. As to conditions: Mus musculus, 120 h. In a few lines: (§1)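 Cells seeded at 10,000 cells per cm2; after 16 h given fresh medium containing test compounds. Trypsinized on day 5 and counted by Coulter counter. […] Tumour lines kept in DMEM with 10 mM Hepes and 10% FBS.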

For experiment [2], the species on record is Gallus gallus. The experiment can be described thus: Antiangiogenic activity in chicken embryo chorioallantoic membrane model assessed as inhibition of VEGF-induced angiogenesis at 50 nmol after 2 days by photographic analysis.
Experiment [3] in a line: Antiangiogenic activity in BAEC assessed as inhibition of cell proliferation after 5 days by Coulter counting analysis. In kind it is functional, cell-based. As to conditions: Bos taurus, 120 h. Summed up: as §1
Experiment [4] relates to HeLa. The experiment in a line: Cytostatic activity against human HeLa cells after 5 days by Coulter counting analysis. In kind it is functional, cell-based. As to conditions: 120 h. In a few lines: as §1
Experiment [5] has as its system MCF7. The experiment can be described thus: Cytostatic activity against human MCF7 cells after 5 days by Coulter counting analysis. In kind it is functional, cell-based. As to conditions: MCF7, 120 h. In a few lines: as §1
The species entered for experiment [6] is Gallus gallus. The experiment can be described thus: Antiangiogenic activity in chicken embryo chorioallantoic membrane model assessed as complete inhibition of VEGF-induced angiogenesis at 50 nmol after 2 days by photographic analysis.
Experiment [7] can be described thus: Antiangiogenic activity in MAEC assessed as inhibition of cell migration-associated wound closure at 50 uM after 8 hrs imaging analysis. The class given is functional. The conditions noted are these: Mus musculus. Summed up:
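Confluent MAEC monolayers wounded with a 1.0-mm wide tip, then incubated in fresh medium with 10% FCS plus compound (10 and 50 μM). At 8 h, wounds photographed; cells invading the wound quantified by computerized analysis of digitized images. Results as mean ± SEM.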

As for `O=C(O)/C=C/c1cn(-c2ccc(O)cc2)nc1-c1ccccc1`, the half-inhibitory concentration (IC50) (in general, the concentration that gives 50% inhibition) in experiment [1] is over 100 µM.

With `O=C(O)/C=C/c1cn(-c2ccc(O)cc2)nc1-c1cc(O)ccc1O`, the half-inhibitory concentration (IC50) in experiment [1] was over 100 µM.

With `O=Cc1cn(-c2ccc(O)cc2)nc1-c1ccc(O)c(O)c1`, in experiment [2], the inhibition (usually the percentage by which the read-out fell short of the control) is “Toxic”. For the same compound, the IC50 amounted to 12 µM in experiment [1], 17 µM in experiment [3], 39 µM in experiment [4] and 24 µM in experiment [5].

For `O=Cc1cn(-c2ccc(O)cc2)nc1-c1cccc(O)c1`, the inhibition in experiment [2] was 50%. The IC50 was 42 µM in experiment [1], 29 µM in experiment [3], 37 µM in experiment [4] and 29 µM in experiment [5].

`O=c1c2cn(-c3ccc(O)cc3)nc2c2cc(O)c(O)cc2n1O`: the inhibition result in experiment [2] is “Active”.

As for `O=C(O)/C=C/c1cn(-c2ccc(O)cc2)nc1-c1ccc(O)c(O)c1`, the IC50 in experiment [1] was over 100 µM.

As to `O=c1c2cn(-c3ccc(O)cc3)nc2c2c(O)ccc(O)c2n1O`, the inhibition result in experiment [2] is “Active”.

Regarding `CCOC(=O)/C=C/c1cn(-c2ccc(O)cc2)nc1-c1cccc(O)c1`, the IC50 in experiment [1] was 14 µM.

On to `O=Cc1cn(-c2ccc(O)cc2)nc1-c1ccc(O)cc1`, for which the inhibition in experiment [2] is 48%. For the same compound, the IC50 in experiment [1] came to 44 µM; in experiment [3], 32 µM; in experiment [4], 37 µM; in experiment [5], 38 µM.

Take `O=Cc1cn(-c2ccc(O)cc2)nc1-c1ccccc1`: the inhibition result in experiment [2] is “inactive”. Besides, the IC50 was over 100 µM in experiment [1], 64 µM in experiment [3], 79 µM in experiment [4] and 47 µM in experiment [5].

As to `O=c1c2cn(-c3ccc(O)cc3)nc2c2ccc(O)cc2n1O`, in experiment [2], the inhibition entry was “Active”. Also, the IC50 in experiment [1] was found to be 42 µM; in experiment [3], 52 µM; in experiment [4] it was 38 µM; in experiment [5], 25 µM.

As to `O=C(O)/C=C/c1cn(-c2ccc(O)cc2)nc1-c1ccc(O)cc1`, the IC50 in experiment [1] is over 100 µM.

With `CCOC(=O)/C=C/c1cn(-c2ccc(O)cc2)nc1-c1ccc(O)cc1`, the IC50 in experiment [1] came to 25 µM.

Regarding `O=C(O)/C=C/c1cn(-c2ccc(O)cc2)nc1-c1cccc(O)c1`, in experiment [1], the IC50 was over 100 µM.

In the case of `CCOC(=O)/C=C/c1cn(-c2ccc(O)cc2)nc1-c1cc(O)ccc1O`, in experiment [1], the concentration for half-maximal inhibition (IC50) came out at 12 µM.

Take `O=c1c2cn(-c3ccc(O)cc3)nc2c2cc(O)ccc2n1O`: the inhibition entry in experiment [6] is “Active”. Also, the inhibition in experiment [2] was 64%. Besides, the half-maximal inhibitory concentration (IC50) turned out to be 25 µM in experiment [1], 38 µM in experiment [3], 37 µM in experiment [4] and 26 µM in experiment [5]. Further, in experiment [7], the inhibition at 50 µM turned out to be 76%.

Regarding `CCOC(=O)/C=C/c1cn(-c2ccc(O)cc2)nc1-c1ccccc1`, the IC50 in experiment [1] came out at 29 µM.

For `O=Cc1cn(-c2ccc(O)cc2)nc1-c1cc(O)ccc1O`, the inhibition entry in experiment [2] was “Toxic”. For the same compound, the IC50 in experiment [1] is 43 µM; in experiment [3], at least 100 µM; in experiment [4] it was at least 100 µM; in experiment [5] it was at least 100 µM.

With `CCOC(=O)/C=C/c1cn(-c2ccc(O)cc2)nc1-c1ccc(O)c(O)c1`, in experiment [1], the 50% inhibitory concentration (IC50) was 6.2 µM.

With `O=c1c2cn(-c3ccc(O)cc3)nc2c2ccccc2n1O`, the inhibition result in experiment [2] was “Active”. Besides, the IC50 was 7 µM in experiment [1], 4.6 µM in experiment [3], 8.9 µM in experiment [4] and 5.8 µM in experiment [5].
